V1aR counter: activates human V1a receptor in oxytocin agonist counter-screen; P37288; CHO-V1R cells, Fluo-8 calcium fluorescence, agonist mode; 0% DMSO, 100% 3 nM vasopressin; activation, % at 3 µM; actives 0.25% (n = 320,000); AID 2797;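 active = activation above the mean activation of all tested compounds plus 3 SD, per screening run, cut at about 20% in these data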;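 also: signal is peak over basal fluorescence ratio across a 100 second FLIPR read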
OXTR agonist: agonists of human oxytocin receptor | P30559 | CHO-OTR cells, Fluo-8 calcium fluorescence; normalized: DMSO 0%, oxytocin 100% | activation, % at 3 µM | actives 0.32% (n = 320,000);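 active = activation above the mean of all tested compounds plus 3 SD, cutoff set per screening run, cut at about 20% in these data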;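 also: peak over basal fluorescence ratio from a 100 s FLIPR kinetic read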
Target sequence (P30559 whole entry, looked up): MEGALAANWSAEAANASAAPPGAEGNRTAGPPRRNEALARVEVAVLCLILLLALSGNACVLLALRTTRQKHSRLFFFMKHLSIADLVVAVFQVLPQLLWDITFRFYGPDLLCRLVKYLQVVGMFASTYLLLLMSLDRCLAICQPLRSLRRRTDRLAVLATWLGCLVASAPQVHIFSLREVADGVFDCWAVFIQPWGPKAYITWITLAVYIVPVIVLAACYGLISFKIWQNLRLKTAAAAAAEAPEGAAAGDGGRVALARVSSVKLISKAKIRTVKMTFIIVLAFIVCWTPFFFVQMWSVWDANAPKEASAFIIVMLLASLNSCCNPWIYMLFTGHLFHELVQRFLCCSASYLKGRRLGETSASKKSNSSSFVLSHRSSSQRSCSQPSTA
zfTRPN1 agonist: zebrafish TRPN1 (NompC) channel agonism; HEK293 zebrafish TRPN1-YFP, Fluo-8 calcium fluorescence; 100% = response to 87 µM carbachol; activation, % at 3 µM; actives 0.18% (n = 220,000);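 active = activation above its plate's cutoff, the mean activation of test wells on that plate plus 3 SD, cut at about 19% in these data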;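 also: 0% = DMSO alone and 100% = 87 µM carbachol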
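Material: zebrafish TRPN1-YFP in HEK293 cells. Doses: one dose of 3 µM, 0.3% DMSO. Incubation: dye 1 h 37 °C plus 30 min RT. Measured by: intracellular calcium fluorescence with Fluo-8.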
TRPML3 ag: activates the human TRPML3 channel | Q8TDD5 | HEK293 TRPML3-YFP, Fluo-8 calcium fluorescence; 100% = the carbachol control signal | activation, % at 3 µM | actives 0.29% (n = 220,000) | AID 1448;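 active = activation above its plate's cutoff, the mean activation of the plate's test wells plus 3 SD, cut at about 12% in these data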;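 also: 0% = DMSO only wells and 100% = carbachol wells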
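system = HEK293 cells stably carrying human TRPML3-YFP | doses = one concentration, 3 µM nominal, 0.3% DMSO | timing = dye loading 1 h 37 °C then 30 min ambient, 125 s read | detection = Fluo-8 calcium dye fluorescence, ex 470-495, em 515-575 nm | benchmarks = high control carbachol 87 µM, low control DMSO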
OXTR potentiate: human OXTR potentiation | P30559 | CHO-OTR cells, Fluo-8 calcium fluorescence, potentiator mode; 0% = oxytocin EC15, 100% = EC100 | activation, % at 3 µM | actives 0.061% (n = 320,000) | AID 2445;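 active = activation above that plate's cutoff, the mean activation of tested compounds plus 3 SD, cut at about 6.6% in these data, passing the limit was not always enough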;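 also: 100% uses oxytocin at 75 nM as the full agonist control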
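Material: human OTR in CHO cells. Compound: 3.0 µM, one dose. Timing: compound 6 min at room temperature before oxytocin, 100 s read. Evaluation: % activation of max/min ratio relative to oxytocin controls. Replication: single well per compound, singlicate. Signal: Fluo-8 calcium dye fluorescence.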
TRPN1 ag 2: activates zebrafish TRPN1, counter-screen for TRPML3 agonists | shares compounds with TRPML3 ag | HEK293 zebrafish TRPN1-YFP, Fluo-8 calcium fluorescence; scaled: carbachol wells 100%, DMSO wells 0% | activation, % at 3 µM | actives 10% (n = 310) | AID 1525;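 active = mean activation over replicates above a set limit taken from the earlier TRPN1 channel primary screen, cut at about 19% in these data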;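 also: 100% = carbachol and 0% = 0.3% DMSO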
TRPML3 ag conf: human TRPML3 agonism, confirmation. activation, % at 3 µM. actives 80% (n = 310). shares compounds with TRPML3 ag. AID 1526. HEK293 TRPML3-YFP, Fluo-8 calcium fluorescence; 100% set by carbachol, 0% by DMSO;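 active = activation above a set limit derived from the earlier primary screen, cut at about 12% in these data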
OXTR agonist cf: confirmation of human oxytocin receptor agonists; AID 434963; activation, % at 3 µM; CHO-OTR cells, Fluo-8 calcium fluorescence, agonist; actives 20% (n = 390); shares compounds with OXTR agonist;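 active = mean activation above about 20% derived from the earlier single-dose screen, limit read from the data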;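 also: peak over minimum fluorescence ratio per well during a 100 second FLIPR read; 0% = DMSO alone and 100% = oxytocin high control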
V1aR counter 3x: V1R agonism in triplicate, counter-screen for OXTR agonists | shares compounds with OXTR agonist | CHO-V1R cells, Fluo-8 calcium fluorescence, agonist | activation, % at 3 µM | actives 10% (n = 390) | AID 434991;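 active = mean activation over triplicate exceeds the hit threshold set in the earlier primary screen, cut at about 20% in these data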;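 also: peak over basal fluorescence ratio within a 100 second read; 0% = DMSO alone and 100% = 3 nM vasopressin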
* = called active by the depositor. In the library only some 0.55% were active in any assay of this set; here they are far more common.

`Cc1nc2cc(C(F)(F)F)ccc2n1C1CCN(Cc2nnnn2Cc2ccc3c(c2)OCO3)CC1` gave V1aR counter 5, OXTR agonist 5, zfTRPN1 agonist 4, TRPML3 ag 2 and OXTR potentiate -22.
O=C1CC2OCC=C3CN4CCC56c7cc([N+](=O)[O-])ccc7N1C5C2C3CC46 (centres undefined) was read as V1aR counter 0, OXTR agonist 0, zfTRPN1 agonist -1, TRPML3 ag 0 and OXTR potentiate 4.
Screening CCCCCCn1c(=O)c(C(=O)Nc2ncccc2C)c(O)c2ccccc21 returned V1aR counter 46*, OXTR agonist 38* and OXTR potentiate -21.
COC(=O)C1=C(c2cc3ccccc3o2)C[C@@H]2CC[C@H]1N2C(=O)N1CCOCC1 was read as V1aR counter 1, OXTR agonist -1 and OXTR potentiate 2.
`CC(Cc1ccccc1)[n+]1cc(/N=C(\[O-])N(C)C)on1` (centres undefined) gave V1aR counter 1, OXTR agonist 1, zfTRPN1 agonist 0, TRPML3 ag 0 and OXTR potentiate -6.
For CCCCCn1c(=O)c(C(=O)Nc2ccccc2C)c(O)c2ccccc21 the results were V1aR counter 0, OXTR agonist -1 and OXTR potentiate -6.
Cc1nc2cc(C(F)(F)F)ccc2n1C1CCN(Cc2nnnn2Cc2cccs2)CC1 was read as V1aR counter 37*, OXTR agonist 33*, zfTRPN1 agonist 6, TRPML3 ag 4 and OXTR potentiate -12.
For CN1/C(=C\C=C\C2=[N+](C)c3ccc4ccccc4c3C2(C)C)C(C)(C)c2ccccc21 the results were V1aR counter 59*, OXTR agonist 81*, zfTRPN1 agonist 24*, TRPML3 ag 29* and OXTR potentiate -24.
`CCOC(=O)c1ccc(NC(=O)c2c(O)[nH]c(=O)[nH]c2=O)cc1` gave V1aR counter 1, OXTR agonist 1, zfTRPN1 agonist 308*, TRPML3 ag 247* and OXTR potentiate -15.
`O=C1CCCN1CC#CCN1CCCC1` gave V1aR counter 0, OXTR agonist 1, zfTRPN1 agonist 3, TRPML3 ag 27*, OXTR potentiate -12, TRPN1 ag 2 6 and TRPML3 ag conf 35*.
For O=C1NC(=O)N(Cc2ccc(F)cc2)C(=O)/C1=C\c1ccoc1 the results were V1aR counter 29*, OXTR agonist 31*, zfTRPN1 agonist 13, TRPML3 ag 9 and OXTR potentiate -23.
Screening O=C1/C(=C\c2ccccc2)C2OCC=C3CN4CCC56c7ccccc7N1C5C2C3CC46 (centres undefined) returned V1aR counter 14, OXTR agonist 20*, zfTRPN1 agonist 4, TRPML3 ag 2 and OXTR potentiate -5.
`CCOc1ccc(NC(=O)c2c(O)[nH]c(=O)[nH]c2=O)cc1` gave V1aR counter 0, OXTR agonist -1 and OXTR potentiate -1.
For CC1(C)CSC(=NCc2ccccc2)N1 the results were V1aR counter 14, OXTR agonist 16, zfTRPN1 agonist 61*, TRPML3 ag 58* and OXTR potentiate -16.
Screening CN1/C(=C\C=C2C(=O)NC(=O)NC2=O)C(C)(C)c2ccccc21 returned V1aR counter 32*, OXTR agonist 25*, zfTRPN1 agonist 42*, TRPML3 ag 17* and OXTR potentiate -14.
Fc1cccc(C2NCCc3[nH]cnc32)c1 (centres undefined) was read as V1aR counter 1, OXTR agonist 1, zfTRPN1 agonist 2, TRPML3 ag 1 and OXTR potentiate 1.
For CCCCn1c(=O)c(C(=O)Nc2ncccc2C)c(O)c2ccccc21 the results were V1aR counter 39*, OXTR agonist 36* and OXTR potentiate -11.
`C[C@]12CCC3C(CC[C@H]4C[C@@H](O)CC[C@]34C)C1CC[C@@H]2OC(=O)[C@H](N)CCCCN` (some centres undefined) gave V1aR counter 0, OXTR agonist 0 and OXTR potentiate -7.
For Oc1ccc(C2NCc3ccccc3-n3cccc32)cc1Cl (centres undefined) the results were V1aR counter 17, OXTR agonist 28*, zfTRPN1 agonist 0, TRPML3 ag 1, OXTR potentiate -23, OXTR agonist cf 10 and V1aR counter 3x 2.
For C[C@]12CCC(=O)C=C1C=CC1C2CC[C@]2(C)C(=O)CCC12 (some centres undefined) the results were V1aR counter 0, OXTR agonist 5 and OXTR potentiate -3.
`O=C1NC(=O)N(c2ccc(Cl)cc2)C(=O)/C1=C\c1ccc(Sc2nc3ccccc3[nH]2)o1` gave V1aR counter 36*, OXTR agonist 29*, zfTRPN1 agonist 22*, TRPML3 ag 12* and OXTR potentiate -16.
`CCC1(C(=O)c2ccc(C)cc2)C2c3ccccc3OC(=O)C21C(=O)O` (centres undefined) gave V1aR counter 1, OXTR agonist 2, zfTRPN1 agonist 0, TRPML3 ag 0 and OXTR potentiate 5.
Screening CC1(O)CCN2C(=O)CCc3cccc1c32 (centres undefined) returned V1aR counter 1, OXTR agonist 0 and OXTR potentiate -3.
O=C(COc1ccc(Br)cc1)N1CCN(Cc2c[nH]c3ccccc23)CC1 was read as V1aR counter 5, OXTR agonist 10, zfTRPN1 agonist 1, TRPML3 ag 1 and OXTR potentiate -24.
For FC(F)(F)c1cccc(C2NCc3ccccc3-n3cccc32)c1 (centres undefined) the results were V1aR counter 0, OXTR agonist -2 and OXTR potentiate -21.

Screening data (PubChem)
